# Source: PubChem BioAssay (several laboratories)
# FXIIa inh: factor XIIa (human) inhibition; actives 0.3% (n = 220,000); P00748; purified FXIIa, Boc-QGR-AMC fluorogenic substrate, 2 h; inhibition, % at 5 µM; in the data active means inhibition above about 40%;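 further: 0% = enzyme with no compound and 100% = blank without enzyme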
# Furin inhibitor: inhibitors of human furin. P09958. purified furin, fluorogenic substrate cleavage. inhibition, % at 20 µM or 30 µM. actives 0.061% (n = 220,000). AID 463115; in the data active means inhibition above about 25%
# Thrombin inh: thrombin (human) inhibition. actives 0.26% (n = 220,000). P00734. AID 1046. inhibition, % at 5 µM. alpha-thrombin, Boc-VPR-AMC fluorogenic substrate cleavage;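 active means inhibition at or above 40%; inactive means inhibition below 40%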;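 further: 0% = enzyme with no compound and 100% = wells without enzyme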
#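 Test system: human alpha-thrombin protein / Dosing: one concentration per compound, 5 µM, with 0.2% DMSO / Medium: pH 7.5 Tris-saline with Tween 20 / Benchmarks: no-compound enzyme wells and no-enzyme blanks / Read-out basis: percent inhibition of thrombin substrate cleavage / Timing: reaction at room temperature / Measured by: fluorescence, ex 355 nm, em 460 nm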
# KLK5 inh: inhibitors of human kallikrein 5 | Q9Y337 | recombinant hK5, fluorogenic AMC substrate cleavage | inhibition, % at 5 µM | actives 0.59% (n = 210,000) | AID 873;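 active means inhibition of 40% or more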;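 further: 0% = enzyme controls without compound and 100% = no-enzyme blanks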
# Target sequence (Q9Y337 67-293 limits assumed): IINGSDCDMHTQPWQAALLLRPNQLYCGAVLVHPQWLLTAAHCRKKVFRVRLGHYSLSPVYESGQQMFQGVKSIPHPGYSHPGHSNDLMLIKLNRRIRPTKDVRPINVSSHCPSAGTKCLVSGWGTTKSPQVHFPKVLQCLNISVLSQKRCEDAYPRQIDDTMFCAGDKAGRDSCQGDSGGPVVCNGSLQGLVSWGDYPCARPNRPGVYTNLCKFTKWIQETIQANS
# FXIa inh 1536: factor XIa (human) inhibition; P03951; purified FXIa, Boc-Glu-Ala-Arg-AMC fluorogenic substrate; inhibition, % at 5 µM; actives 0.14% (n = 220,000);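 active means inhibition of at least 40%; inactive means inhibition below 40%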;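 further: fluorescence of freed AMC excited at 355 nm; 0% = enzyme without compound and 100% = no enzyme blank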
# * = called active by the depositor; . = no result given. A selection: hits, their analogues and other compounds. The true share with any hit is near 1.1%.
SMILES,FXIIa inh,Furin inhibitor,Thrombin inh,KLK5 inh,FXIa inh 1536
COC(=O)C1=C(N)Oc2cc(C)oc(=O)c2C12C(=O)Nc1ccccc12 (configuration not stated),1.4,-14.8,-25.1,-6.0,-9.5
c1ccc2c3c([nH]c2c1)C1(CCNCC1)NCC3,7.2,-32.7,1.1,5.0,11.6
CCOC(=O)C1(c2ccccc2)CCN(Cc2cccc(C(=O)O)c2)CC1,18.9,-18.4,19.6,44.1*,11.6
COc1ccc(C(=O)C(Cc2ccccc2)N(C)C)cc1 (configuration not stated),16.3,-15.7,1.4,-9.3,2.3
C=COCCn1c(C)c(C(C)=O)c2cc(O)ccc21,7.5,-16.3,-10.7,-0.8,-3.5
CNS(=O)(=O)c1ccc(N=Cc2c(O)n(-c3cccc(C)c3)c(=O)[nH]c2=O)cc1,-0.7,-2.6,0.8,-3.1,-4.5
COc1ccc(C2CN(C)CC2C(=O)c2ccc(C)cc2)cc1Cl (configuration not stated),9.7,-3.0,-7.1,-1.2,-0.8
CN(C)C(=O)CSc1nnc([C@@H](N)Cc2ccccc2)o1,60.8*,-15.7,61.4*,23.4,12.8
COC(=O)C1=CO[C@@H](C)[C@@H]2CN3CC[C@]4(C(=O)Nc5ccccc54)[C@@H]3C[C@H]12,5.5,-6.7,-2.1,-5.8,-0.1
COc1ccc(NC(=O)c2cc([N+](=O)[O-])ccc2N2CCNCC2)cc1,29.4,0.1,5.1,51.1*,22.6
CC1CC(NC(=O)C2C3CCC(O3)C2C(=O)O)CC(C)(C)C1 (configuration not stated),45.5*,-4.1,-4.3,-5.2,23.4
C/C(=N\N1CCCCCC1)c1c(O)n(C)c(=O)n(C)c1=O,3.9,-30.5,-4.3,-3.7,-3.6
N=c1n(CCO)c2ccccc2n1Cc1ccccc1,16.8,-16.4,67.3*,30.4,14.1
CN(CC1COc2ccccc2O1)c1nc(-c2cccnc2)nc2ccccc12 (configuration not stated),10.2,-13.8,17.3,52.9*,11.0
CCNc1cc(N2CCNCC2)ccc1[N+](=O)[O-],28.0,9.7,33.8,27.8,68.0*
O=C(c1ccc(-c2ccccc2)c(F)c1)C1CCCN(CCO)C1 (configuration not stated),1.2,-19.3,-9.4,-1.9,-4.4
N=C1SCC(=O)N1Cc1ccccc1,0.1,-14.3,-5.2,-11.8,-7.0
CC(=O)c1c(C)n(CCCOC(C)C)c2ccc(O)cc12,-8.9,-16.8,36.9,43.4*,2.9
C/C=C1/CN2C3CC1C(CO)(C(=O)OC)C2Cc1c3n(C)c2ccccc12 (configuration not stated),10.6,-25.6,5.7,6.9,5.8
O=C1CN=C(c2ccccc2)c2cc(Br)ccc2N1Cc1cc(=O)n2ccccc2n1,10.4,-3.8,0.8,-19.6,7.8
COc1ccc(OCC(=O)N2CCN(C/C=C/c3ccccc3)CC2)cc1,.,-10.2,82.5*,25.9,38.1
CN(C)C(Cc1ccccc1)C(=O)c1ccc(-c2ccccc2)cc1 (configuration not stated),13.3,-5.5,16.9,97.7*,10.6
C[C@]12CCC(=O)C=C1CCC1C2CC[C@@]2(C)C1CC[C@@]2(O)CC#N (some centres not stated),17.0,-13.8,15.6,61.9*,9.1
Cn1nnc(CC[N+](C)(C)C)n1,27.3,-11.2,43.0*,38.5,56.1*
NNC(=O)CN1C(=O)CN=C(c2ccccc2)c2cc(Br)ccc21,44.4*,0.9,33.4,27.2,19.1
SMILES,FXIIa inh,Furin inhibitor,Thrombin inh,KLK5 inh,FXIa inh 1536
Cc1cccc(-n2c(O)c(/C=C/C=Nc3ccccc3)c(=O)[nH]c2=O)c1,2.9,31.2*,0.4,-15.7,-1.8
Cc1ccccc1-n1c(O)c(C=Nc2ccc(N(C)C)cc2)c(=O)[nH]c1=O,11.7,27.4*,2.0,-16.5,-1.6
CN1CCC(N(C)c2nc(-c3ccc([N+](=O)[O-])cc3)nc3ccccc23)CC1,12.0,-1.1,-3.0,-13.0,8.4
Cc1ccccc1N1C(=O)CC(=O)NC1=O,19.9,-18.8,2.1,-0.9,13.6
CCc1ccccc1N1C(=O)CC(=O)NC1=O,29.2,-4.1,46.3*,34.0,42.1*
CCOCC(=O)NC1CCSC1=O (configuration not stated),10.7,-24.0,-2.1,4.2,7.7
CCOc1ccc(-c2c(C)n(-c3ccc(OCC)cc3)c3[n+]2CCCCC3)cc1,45.7*,0.0,6.0,36.0,50.9*
CCOC(=O)C1CCN(C=C2C(=O)N(C)C(=S)N(C)C2=O)CC1,-1.3,4.8,-17.3,-18.3,-7.6
CCC(C)C1NC(=O)C(C(C)=O)=C1O (configuration not stated),11.5,-15.8,6.0,4.2,4.5
Cc1cc2c(C(C)C)c(O)c(O)c(C=O)c2c(O)c1-c1c(C)cc2c(C(C)C)c(O)c(O)c(C=O)c2c1O,29.9,-2.8,4.5,-167.9,20.6
CN(C)CP(=O)(Nc1ccccc1)N(C)C (configuration not stated),18.6,-13.8,27.2,66.8*,5.3
CCN(CC)c1ccc(N=Cc2c(O)n(-c3ccc(Cl)cc3)c(=O)[nH]c2=O)cc1,17.9,-6.2,-1.1,2.9,6.2
Cc1ccc(C2=NN(CCC(=O)N3CCC4(CC3)OCCO4)C(=O)CC2)cc1,6.0,-31.3,-3.9,.,-1.8
O=C(c1ccc(N2CCCCCC2)c([N+](=O)[O-])c1)N1CCC2(CC1)OCCO2,12.7,-16.7,-1.4,1.2,2.1
O=P(C(=Nc1ccc(Cl)cc1)N1CCOCC1)(N1CCOCC1)N1CCOCC1,19.8,-5.4,28.0,41.7*,15.1
O=c1[nH]c(=O)n(Cc2ccco2)c(O)c1C=NCc1ccco1,1.3,-17.3,14.2,44.4*,16.4
C/C(=C/C=C/[C@@H](C)C(=O)O)[C@H]1CN[C@H](C(=O)O)[C@H]1CC(=O)O,16.9,-15.8,1.6,-3.1,10.9
CCCC(C)C1C(C#N)=C(N)Oc2c1c(=O)oc1ccccc21 (configuration not stated),26.5,-23.8,10.4,68.0*,15.7
CCC(=NCC1CCCO1)c1c(O)n(-c2ccccc2)c(=O)[nH]c1=O (configuration not stated),17.9,-2.9,14.6,60.8*,18.0
CCOc1ccc(-n2c(-c3ccoc3)nc3ccccc3c2=O)cc1,9.7,-3.3,4.7,-30.7,1.6
C#C[C@]1(O)CC[C@H]2[C@@H]3CCC4=CC(=O)CC[C@]4(C)[C@H]3CC[C@@]21C,5.5,-9.4,-5.3,12.2,0.2
CCCC1C(C#N)=C(N)Oc2c1c(=O)oc1ccccc21 (configuration not stated),19.1,-9.3,0.3,-6.7,12.4
CC(=O)c1ccccc1NC(=O)C1C2CCC(O2)C1C(=O)O (configuration not stated),14.1,-22.5,0.8,-20.9,3.5
CC1CCCC(C)N1/N=C/c1c[nH]c2ccc(Br)cc12 (configuration not stated),18.8,-6.1,18.0,45.2*,0.8
CSc1nc(N)c(N=Nc2ccc([As](=O)(O)O)cc2)c(=O)[nH]1,6.1,27.1*,-0.3,7.5,-10.1
CC(=O)N1CCN(c2ccc(N=Cc3c(O)n(-c4ccc(Cl)cc4)c(=O)[nH]c3=O)cc2)CC1,14.7,-18.6,9.5,58.9*,9.3
Cc1ccccc1NC(=O)CCl,13.4,-22.9,49.8*,-4.8,0.9
